Read-outs that look alike come from different tables or passages of the source.
Tests used:
NRF2 [1] = assay: ARE-luciferase NRF2 activation assay; type: cell-based; settings: for Max. induction (fold): ARE-luciferase relative to vehicle control, MDA-MB-231
KEAP1-C151S = assay: Dual luciferase reporter assay and immunoblot, KEAP1-C151S re-expressed; type: cell-based; settings: for firefly luciferase induction in the presence of KEAP1-C151S: KEAP1-/- MDA-MB-231 + KEAP1-C151S, 5 at EC50, As 1 µM, 16 hours; for KEAP1-Cys151 dependence of NRF2 activation: KEAP1-WT versus KEAP1-C151S, dual luciferase and immunoblot
NRF2 [2] = assay: NRF2 ubiquitination assay; type: cell-based; settings: MDA-MB-231 transfected with NRF2 and HA-Ubiquitin, 3 2.33 µM, 5 71.5 µM, 4 hours
NRF2 [3] = assay: Real-time qRT-PCR of NRF2 and downstream genes; type: cell-based; settings: MDA-MB-231, 16 hours
Summary of the method: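 MDA-MB-231 cells (6×10^5 per 35 mm dish) were treated 24 h after seeding with test compound for 16 h. Total RNA was TRIzol-extracted, and 1 µg was reverse-transcribed with M-MLV RT. SYBR Green qPCR: 95 °C 4 min, then 45 cycles of 95 °C 10 s and 60 °C 30 s. Values are normalised to GAPDH with untreated set to 1. Three runs in duplicate, mean ± SD, Student t-test.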

NRF2 [4] = assay: Immunoblot of NRF2 and downstream genes; type: cell-based; settings: for protein level of NRF2 and downstream target genes AKR1C1, NQO-1, HO-1, GCLM: MDA-MB-231, indicated doses, 16 hours
Summary of the method: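 MDA-MB-231 cells were seeded at 6×10^5 per 35 mm dish and treated 24 h later with test compound. Treatment was either a dose series for 16 h, or 2.33 or 71.5 µM (per compound) for a time course up to 48 h. Lysates were made in Laemmli buffer, boiled 5 min and run on SDS-PAGE, then immunoblotted for NRF2, AKR1C1, NQO1, HO-1 and GCLM. Done in triplicate.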

NRF2 [5] = assay: NRF2 protein half-life; type: cell-based
KEAP1 = assay: NRF2 immunoblot in KEAP1-WT and KEAP1-/- cells; type: cell-based; settings: for level of NRF2 in KEAP1-/- cells: KEAP1-/- MDA-MB-231, four hours; for level of NRF2 in WT cells: KEAP1-WT MDA-MB-231, four hours
KEAP1-WT = assay: Dual luciferase reporter assay and immunoblot, KEAP1-WT re-expressed; type: cell-based; settings: KEAP1-/- MDA-MB-231 + KEAP1-WT, at EC50, 16 hours
Summary of the method: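 KEAP1−/− MDA-MB-231 cells (CRISPR-Cas9) were co-transfected with a KEAP1-WT expression vector plus NQO1-ARE firefly and TK-Renilla luciferase reporters. After 24 h, cells were treated with test compound for 16 h; controls were SFN (2 µM) and NaAsO2 (1 µM). Firefly activity is reported relative to Renilla (dual-luciferase), with an NRF2/KEAP1 immunoblot normalised to GAPDH. Mean ± SD of three independent experiments.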

[6] = MDA-MB-231 ARE-luciferase cell line, 48 h, MTT
[7] = induction of ARE-luciferase, MDA-MB-231, 16 hours
[8] = MDA-MB-231, 71.5 µM, cycloheximide

C=C1C(=O)[C@]23C[C@H]1CC[C@H]2[C@]1(C)[C@@H](O)CC[C@@](C)(C(=O)OC)[C@H]1C[C@@H]3O [Compound 6, methylgeopyxin A]
Max. induction (fold) (NRF2 [1]): 2.2 fold
EC50 (NRF2 [1]; Homo sapiens, MDA-MB-231, 16 h): 2.32 ± 0.17 µM
LD50 [48 h] (MDA-MB-231 cells; [6]): 8.69 ± 0.93 µM

C=C1C(=O)[C@]23C[C@H]1CC[C@H]2[C@]1(C)[C@@H](O)CC[C@@](C)(C(=O)O)[C@H]1C[C@@H]3O [Compound 1, geopyxin A]
Max. induction (fold) (NRF2 [1]): 2.1 fold
EC50 (NRF2 [1]; Homo sapiens, MDA-MB-231, 16 h): 4.44 ± 0.41 µM
LD50 [48 h] (MDA-MB-231 cells; [6]): 60.36 ± 1.18 µM

16,17-dihydrogeopyxin A [Compound 16]
Max. induction (fold) (NRF2 [1]): 1.6 fold
EC50 (NRF2 [1]; [7]): 70.4 ± 5.12 µM
LD50 [48 h] (MDA-MB-231 cells): >128 µM

CC(C)(C)c1cc(O)ccc1O [tBHQ, tert-butylhydroquinone, reference compound]
Max. induction (fold) (NRF2 [1]): 2.2 fold
EC50 (NRF2 [1]; Homo sapiens, MDA-MB-231, 16 h): 2.43 ± 0.34 µM
LD50 [48 h] (MDA-MB-231 cells; [6]): 85.1 µM

15α-Hydroxy-15-deoxy-methylgeopyxin A [Compound 13]
Max. induction (fold) (NRF2 [1]): 1.9 fold
EC50 (NRF2 [1]; [7]): 73.1 ± 0.87 µM
LD50 [48 h] (MDA-MB-231 cells): >128 µM

O=[As][O-].[Na+] [NaAsO2, Sodium (meta)arsenite, reference compound]
firefly luciferase induction in the presence of KEAP1-C151S (KEAP1-C151S): induction

C[C@]12[C@@H]3CC[C@@H]4C[C@]3(C(=O)[C@@H]4CO)[C@@H](O)C[C@@H]1[C@](C)(C(=O)O)CC[C@@H]2O [Compound 5, geopyxin F]
Max. induction (fold) (NRF2 [1]): 3.0 fold
EC50 (NRF2 [1]; [7]): 71.5 ± 5.8 µM
ubiquitylation of NRF2 (NRF2 [2]): largely fails to be ubiquitylated
mRNA level of NRF2 (NRF2 [3]): remained unchanged
mRNA levels of the downstream genes (NRF2 [3]): increased in a dose dependent manner
time course of NRF2 protein level (NRF2 [4]; MDA-MB-231, 71.5 µM 5): continues to steadily rise all the way up to 48 hours
protein level of NRF2 and downstream target genes AKR1C1, NQO-1, HO-1, GCLM (NRF2 [4]): dose dependent increases
half-life of NRF2 (NRF2 [5]): increased the half-life
increase of half-life of NRF2 relative to compound 3 (NRF2 [5]; [8]): more than 2 times
increase of half-life of NRF2 relative to untreated cells (NRF2 [5]; [8]): more than 3 times
LD50 [48 h] (MDA-MB-231 cells): >128 µM
cellular toxicity (MDA-MB-231 cells): no cellular toxicity
firefly luciferase induction in the presence of KEAP1-C151S (KEAP1-C151S): induction
KEAP1-Cys151 dependence of NRF2 activation (KEAP1-C151S): independent of KEAP1-Cys151
level of NRF2 in KEAP1-/- cells (KEAP1): failed to further activate
level of NRF2 in WT cells (KEAP1): dose-dependent activation
firefly luciferase induction in the presence of KEAP1-WT (KEAP1-WT): induced

C[S+]([O-])CCCCN=C=S (centres unmarked) [SFN, sulforaphane, reference compound]
Max. induction (fold) (NRF2 [1]): 1.9 fold
EC50 (NRF2 [1]; Homo sapiens, MDA-MB-231, 16 h): 0.97 ± 0.18 µM
ubiquitylation of NRF2 (NRF2 [2]): largely fails to be ubiquitylated
LD50 [48 h] (MDA-MB-231 cells; human, 48 h): 46.2 µM

16,17-epoxymethylgeopyxin A [Compound 15]
Max. induction (fold) (NRF2 [1]): 3.5 fold
EC50 (NRF2 [1]; [7]): 26.8 ± 4.08 µM
LD50 [48 h] (MDA-MB-231 cells): 115.11 ± 3.57 µM

C=C1C(=O)[C@]23C[C@H]1CC[C@H]2[C@]1(C)C(=O)CC[C@@](C)(C(=O)O)[C@H]1C[C@@H]3O [Compound 3, geopyxin C]
Max. induction (fold) (NRF2 [1]): 2.1 fold
EC50 (NRF2 [1]; [7]): 2.33 ± 0.35 µM
ubiquitylation of NRF2 (NRF2 [2]): largely fails to be ubiquitylated
mRNA level of NRF2 (NRF2 [3]): remained unchanged
mRNA levels of the downstream genes (NRF2 [3]): increased in a dose dependent manner
time of peak NRF2 protein level (NRF2 [4]; MDA-MB-231, 2.33 µM 3): 4 h
protein level of NRF2 and downstream target genes AKR1C1, NQO-1, HO-1, GCLM (NRF2 [4]): dose dependent increases
half-life of NRF2 (NRF2 [5]; MDA-MB-231, at EC50, cycloheximide, in words): increased the half-life
LD50 [48 h] (MDA-MB-231 cells; [6]): 51.29 ± 1.23 µM
KEAP1-Cys151 dependence of NRF2 activation (KEAP1-C151S): Cys151 dependent
level of NRF2 in KEAP1-/- cells (KEAP1): failed to further activate
level of NRF2 in WT cells (KEAP1): dose-dependent activation
firefly luciferase induction in the presence of KEAP1-WT (KEAP1-WT): induced

1-O-Acetyl-15α-hydroxy-15-deoxy-methylgeopyxin A [Compound 14]
Max. induction (fold) (NRF2 [1]): 4.2 fold
EC50 (NRF2 [1]; [7]): 54.5 ± 5.1 µM
LD50 [48 h] (MDA-MB-231 cells): 123.63 ± 3.89 µM
